Measured values from ChEMBL document CHEMBL1932942, “Antioxidant properties of 4-quinolones and structurally related flavones” (Bioorg Med Chem, 2012).
The source made the active and inactive calls. The rule behind the calls is not given here.

Columns and labels:
[1] = Antioxidant activity assessed as AAPH-induced peroxyl radical scavenging activity at 1 mM by ORAC assay; format: functional
[2] = Antioxidant activity assessed as ferric ion reducing activity using fe3+-TPTZ at 1 mM by FRAP assay; format: functional
[3] = Antioxidant activity assessed as trolox equivalents ratio of ferric ion reducing activity using fe3+-TPTZ at 0.001 mM by FRAP assay; format: functional
Procedure, shortened: (§1)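 Compound in 10% DMSO (final) was mixed with FRAP reagent (300 mM acetate buffer pH 3.6, 10 mM TPTZ in 40 mM HCl, 20 mM FeCl3, 10:1:1). Reading at 37 °C, 595 nm, after a 3 min lag, then every 6 min to 33 min. Value at 33 min expressed as percent of the 0.1 mM Trolox standard. DMSO/reagent blank subtracted. Triplicates.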

Brain [4] = test: Antioxidant activity against toxin solution-induced lipid peroxidation in Sprague-Dawley rat brain homogenates assessed as free MDA levels per mg of tissue at 1 by TBARS assay; format: functional, tissue-based
Procedure, shortened: (§2)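 Adult Sprague Dawley rat brains (200–250 g) homogenised 10% (w/v) in PBS, pH 7.4. Peroxidation induced with toxin solution (0.5 mM H2O2, 0.488 mM FeCl3, 0.14 mM ascorbic acid, 2:1:1). Compounds given in 10% DMSO final, with a 10% DMSO blank. BHT, TCA and TBA added, then 60 °C incubation, ice cooling and butanol extraction. A530 read; nmol MDA equivalents/mg tissue from a TMP curve.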

Brain [5] = test: Antioxidant activity against toxin solution-induced lipid peroxidation in Sprague-Dawley rat brain homogenates assessed as free MDA levels per mg of tissue at 0.1 by TBARS assay; format: functional, tissue-based; procedure, shortened: as §2
[6] = Antioxidant activity assessed as trolox equivalents ratio of AAPH-induced peroxyl radical scavenging activity at 0.1 mM by ORAC assay; format: functional
Procedure, shortened: (§3)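 Peroxyl scavenging in 75 mM potassium phosphate, pH 7.4. Compound in 10% DMSO (final) was mixed with 112 nM fluorescein, and 36 mM AAPH (final) was added. Fluorescence (ex 485/em 530 nm) was read every 5 min for 3 h. AUC was converted to Trolox equivalents against a Trolox curve (0–20 µM, duplicates). DMSO blank was subtracted. Mean of triplicates.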

Brain [7] = test: Antioxidant activity against toxin solution-induced lipid peroxidation in Sprague-Dawley rat brain homogenates assessed as free MDA levels per mg of tissue at 0.01 by TBARS assay; format: functional, tissue-based; procedure, shortened: as §2
[8] = Antioxidant activity assessed as trolox equivalents ratio of ferric ion reducing activity using fe3+-TPTZ at 0.1 mM by FRAP assay; format: functional; procedure, shortened: as §1
[9] = Antioxidant activity assessed as trolox equivalents ratio of AAPH-induced peroxyl radical scavenging activity at 0.001 mM by ORAC assay; format: functional; procedure, shortened: as §3
Brain [10] = test: Antioxidant activity against toxin solution-induced lipid peroxidation in Sprague-Dawley rat brain homogenates assessed as free MDA levels per mg of tissue at 0.001 by TBARS assay; format: functional, tissue-based
[11] = Antioxidant activity assessed as trolox equivalents ratio of ferric ion reducing activity using fe3+-TPTZ at 0.01 mM by FRAP assay; format: functional; procedure, shortened: as §1
[12] = Antioxidant activity assessed as trolox equivalents ratio of AAPH-induced peroxyl radical scavenging activity at 0.01 mM by ORAC assay; format: functional; procedure, shortened: as §3

Row | SMILES | Activity [1] | Activity [2] | Ratio [3] | Activity (Brain [4]) [nmol] | Activity (Brain [5]) [nmol] | Ratio [6] | Activity (Brain [7]) [nmol] | Ratio [8] | Ratio [9] | Activity (Brain [10]) | Ratio [11] | Ratio [12] | Ratio [1] | Ratio [2] | Activity [6] | Activity [8]
1 | Oc1ccc2c(O)cc(-c3ccccc3)nc2c1 | inactive | inactive | -3.48 | 0.72 | 0.71 | 57.5 | 0.69 | 1.41 | 15.3 | inactive | -1.26 | 26.4 |  |  |  | 
2 | O=c1cc(-c2ccccc2)oc2ccccc12 |  |  | 0.2 | 0.83 | 0.87 |  | 0.78 |  |  | inactive | 3.73 | 1.51 | 2.4 | 2.72 | inactive | inactive
3 | Oc1ccnc2ccccc12 | inactive | inactive | 2.82 | 0.77 | 0.92 |  | 0.93 | 0.23 | 1.5 | inactive | 1.69 |  |  |  |  | 
4 | O=c1cc(-c2ccccc2)oc2ccc(O)cc12 | inactive | inactive | 1.84 | 0.63 | 0.79 | 59 | 0.82 |  | 21.4 | inactive | 2.47 | 37.1 |  |  |  | 
5 | Oc1ccc2nc(-c3ccccc3)cc(O)c2c1 | inactive | inactive | 2.14 | 0.05 | 0.31 | 58.3 | 0.48 | 58.9 | 12.3 | inactive | 9.53 | 29 |  |  |  | 
6 | Oc1cccc2cccnc12 | inactive | inactive | 2.65 | 0.07 | 0.83 | 55.4 | 0.93 | 15.4 | 10.2 | inactive | 3.68 | 30.5 |  |  |  | 
7 | O=c1cc(-c2ccccc2)oc2cc(O)ccc12 | inactive | inactive | 2.04 | 0.91 | 0.48 |  | 0.42 | 15.1 |  | inactive | 2.52 |  |  |  |  | 
8 | Oc1cc(-c2ccccc2)nc2c(O)cccc12 | inactive | inactive | 3.56 | 0.27 | 0.49 | 65.4 | 0.58 | 97.7 | 9.18 | inactive | 25.5 | 26.1 |  |  |  | 
9 | c1ccc2ncccc2c1 | inactive | inactive | 1.97 | 0.73 | 0.77 |  | 0.8 | 0.98 | 1.4 | inactive | 2.42 |  |  |  |  | 
10 | Oc1cc(-c2ccccc2)nc2ccccc12 | inactive | inactive | 0.53 | 0.87 | 0.87 | 1.91 | 0.91 | 4.79 |  | inactive | 1.06 |  |  |  |  | 
